What was measured:
Assay type in all cases: functional
[1] = tested on: H4; test: Increase in light chain 3-GFP+ autophagosome vesicle intensity per cell in human H4 cells at 4.9 uM after 24 hrs by high throughput fluorescence microscopy relative to control
Outline: (§1)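 H4 cells stably expressing LC3-GFP, seeded in 96-well plates and exposed to compound for 24 h; fixed in 4% paraformaldehyde, nuclei stained with 3 μg/ml DAPI. Automated fluorescence microscopy scored number, size and intensity of LC3-GFP spots; values expressed relative to DMSO-treated wells, rapamycin positive control. Triplicate wells, mean ± SD; experiments repeated three times.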

[2] = tested on: H4; test: Induction of light chain 3-GFP level in human H4 cells at 4.9 uM after 24 hrs by high throughput fluorescence microscopy relative to control
Outline: (§2)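 H4 cells stably expressing LC3-GFP, kept in DMEM/10% FBS at 37°C, 5% CO2, were seeded in 96-well plates and exposed to compound for 24 h. Cells were then fixed in 4% paraformaldehyde and stained with 3 μg/ml DAPI. Automated fluorescence microscopy scored the number, size and intensity of LC3-GFP spots. Values are percent of DMSO wells, in triplicate, mean ± SD. Rapamycin served as positive control.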

[3] = tested on: H4; test: Increase in light chain 3-GFP+ autophagosome vesicle area per cell in human H4 cells at 4.9 uM after 24 hrs by high throughput fluorescence microscopy relative to control; outline: as §1
[4] = tested on: H4; test: Increase in light chain 3-GFP+ autophagosome vesicle number per cell in human H4 cells at 4.9 uM after 24 hrs by high throughput fluorescence microscopy relative to control; outline: as §2
[5] = tested on: H4; test: Induction of light chain 3-GFP level in human H4 cells at 12.7 uM after 24 hrs by high throughput fluorescence microscopy relative to control
Outline: (§3)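 H4 cells stably expressing LC3-GFP, grown in DMEM with 10% FBS, penicillin/streptomycin and 2 mM L-glutamine at 37°C, 5% CO2. Cells were seeded in 96-well plates and exposed to library compounds at 3–12 μM for 24 h, then fixed in 4% paraformaldehyde and stained with 3 μg/ml DAPI. LC3-GFP spot number, size and intensity were measured by high-throughput fluorescence microscopy and expressed relative to DMSO. Triplicates, mean ± SD.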

[6] = tested on: H4; test: Increase in light chain 3-GFP+ autophagosome vesicle number per cell in human H4 cells at 12.7 uM after 24 hrs by high throughput fluorescence microscopy relative to control
Outline: (§4)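 H4 cells stably expressing LC3-GFP were grown in DMEM with 10% FBS and 2 mM L-glutamine at 37°C, 5% CO2. They were exposed to each compound for 24 h, with DMSO as negative and rapamycin as positive control. Cells were then fixed in 4% paraformaldehyde and stained with 3 μg/ml DAPI. High-throughput fluorescence imaging scored LC3-GFP spot number, size and intensity, expressed relative to DMSO. Mean ± SD of triplicates; experiments repeated three times.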

[7] = tested on: H4; test: Increase in light chain 3-GFP+ autophagosome vesicle intensity per cell in human H4 cells at 12.7 uM after 24 hrs by high throughput fluorescence microscopy relative to control
[8] = tested on: H4; test: Increase in light chain 3-GFP+ autophagosome vesicle area per cell in human H4 cells at 12.7 uM after 24 hrs by high throughput fluorescence microscopy relative to control
[9] = tested on: H4; test: Increase in light chain 3-GFP+ autophagosome vesicle area per cell in human H4 cells at 3.8 uM after 24 hrs by high throughput fluorescence microscopy relative to control; outline: as §1
[10] = tested on: H4; test: Induction of light chain 3-GFP level in human H4 cells at 3.8 uM after 24 hrs by high throughput fluorescence microscopy relative to control; outline: as §2
[11] = tested on: H4; test: Increase in light chain 3-GFP+ autophagosome vesicle number per cell in human H4 cells at 3.8 uM after 24 hrs by high throughput fluorescence microscopy relative to control; outline: as §1
[12] = tested on: H4; test: Increase in light chain 3-GFP+ autophagosome vesicle intensity per cell in human H4 cells at 3.8 uM after 24 hrs by high throughput fluorescence microscopy relative to control; outline: as §1
[13] = tested on: H4; test: Increase in light chain 3-GFP+ autophagosome vesicle intensity per cell in human H4 cells at 8.5 uM after 24 hrs by high throughput fluorescence microscopy relative to control; outline: as §4
[14] = tested on: H4; test: Increase in light chain 3-GFP+ autophagosome vesicle area per cell in human H4 cells at 8.5 uM after 24 hrs by high throughput fluorescence microscopy relative to control
Outline: (§5)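 H4 cells stably expressing LC3-GFP, seeded in 96-well plates and exposed to compound for 24 h; screening concentrations were 3–12 μM, with rapamycin 0.22 μM and bafilomycin A1 0.40 μM. Cells fixed in 4% paraformaldehyde and stained with 3 μg/ml DAPI. Number, size and intensity of LC3-GFP spots measured by high-throughput fluorescence microscopy and expressed as percent of DMSO-treated wells. Rapamycin was the positive control. Triplicate wells, mean ± SD; experiments repeated three times.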

[15] = tested on: H4; test: Induction of light chain 3-GFP level in human H4 cells at 8.5 uM after 24 hrs by high throughput fluorescence microscopy relative to control; outline: as §3
[16] = tested on: H4; test: Increase in light chain 3-GFP+ autophagosome vesicle number per cell in human H4 cells at 8.5 uM after 24 hrs by high throughput fluorescence microscopy relative to control; outline: as §3
[17] = tested on: H4; test: Increase in light chain 3-GFP+ autophagosome vesicle area per cell in human H4 cells at 6.8 uM after 24 hrs by high throughput fluorescence microscopy relative to control; outline: as §5
[18] = tested on: H4; test: Induction of light chain 3-GFP level in human H4 cells at 6.8 uM after 24 hrs by high throughput fluorescence microscopy relative to control; outline: as §3
[19] = tested on: H4; test: Increase in light chain 3-GFP+ autophagosome vesicle intensity per cell in human H4 cells at 6.8 uM after 24 hrs by high throughput fluorescence microscopy relative to control; outline: as §4
[20] = tested on: H4; test: Increase in light chain 3-GFP+ autophagosome vesicle number per cell in human H4 cells at 6.8 uM after 24 hrs by high throughput fluorescence microscopy relative to control; outline: as §4

C=C1[C@@H](C)[C@H]2[C@H](Cc3ccccc3)NC(=O)[C@]23[C@H](OC(C)=O)/C=C/[C@@](C)(O)C(=O)[C@@H](C)C/C=C/[C@H]3[C@@H]1O [CYTOCHALASIN D]
Activity [1]: 378.77% | Activity [2]: 71.84% | Activity [3]: 306.27% | Activity [4]: 258.44%

C[C@@]12C(=O)OC(=O)[C@]1(C)[C@H]1CC[C@@H]2O1 [CANTHARIDIN]
Activity [5]: 24.47% | Activity [6]: 259.49% | Activity [7]: 463.81% | Activity [8]: 332.84%

C/C=C(/C)C(=O)O[C@H]1C(C)=C2[C@H]([C@@H]1OC(=O)CCCCCCC)[C@@](C)(OC(C)=O)C[C@H](OC(=O)CCC)[C@@]1(O)[C@H]2OC(=O)[C@@]1(C)O [THAPSIGARGIN]
Activity [9]: 199.81% | Activity [10]: 63.77% | Activity [11]: 193.06% | Activity [12]: 187.15%

Cc1coc2c1C(=O)C(=O)c1c-2ccc2c1CCCC2(C)C [TANSHINONE IIA]
Activity [13]: 273.72% | Activity [14]: 264.51% | Activity [15]: 79.77% | Activity [16]: 210.24%

COc1cc(/C=C/C(=O)CC(=O)/C=C/c2ccc(O)c(OC)c2)ccc1O [CURCUMIN]
Activity [17]: 228.38% | Activity [18]: 59.32% | Activity [19]: 249.22% | Activity [20]: 59.32%
